Tests used:
Type in all cases: functional
Oryctolagus cuniculus = organism: Oryctolagus cuniculus; experiment: Compound was evaluated for the prokinetic activity by measuring smooth muscle contractility from rabbit duodenum isolated tissue.
How it was run: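 Isolated rabbit duodenum in vitro; records induction of well-coordinated smooth muscle contractions; potency given as pED50.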

Escherichia coli = experiment: In vitro antibacterial activity against the Escherichia coli (No. of strains used :5)
Streptococcus sp. = experiment: In vitro antibacterial activity against the Streptococcus sp. (No. of strains used :4)
Staphylococcus aureus = experiment: In vitro antibacterial activity against the Staphylococcus aureus (No. of strains used :5)

| SMILES | pED50 (Oryctolagus cuniculus) | MIC (Escherichia coli) [µg/mL] | MIC (Streptococcus sp.) [µg/mL] | MIC (Staphylococcus aureus) [µg/mL] |
| --- | --- | --- | --- | --- |
| CCCCN(C)[C@H]1C[C@@H](C)OC(O[C@@H]2[C@@H](C)[C@H](OC3C[C@@](C)(OC)C[C@H](C)O3)[C@@H](C)C(=O)O[C@H](CC)[C@@](C)(O)[C@H](O)[C@@H](C)[C@H]3O[C@]2(C)C[C@@H]3C)[C@@H]1O (some centres not stated) | 4.71 | – | – | – |
| CC[C@H]1OC(=O)[C@H](C)[C@@H](OC2C[C@@](C)(OC)C[C@H](C)O2)[C@H](C)[C@@H](OC2O[C@H](C)C[C@H](N(C)CC#N)[C@H]2O)[C@@]2(C)C[C@H](C)[C@H](O2)[C@H](C)[C@@H](O)[C@]1(C)O (some centres not stated) | 5.71 | – | – | – |
| CC[C@H]1OC(=O)[C@H](C)[C@@H](OC2C[C@@](C)(OC)C[C@H](C)O2)[C@H](C)[C@@H](OC2O[C@H](C)C[C@H](N(C)C)[C@H]2O)[C@@]2(C)C[C@H](C)[C@H](O2)[C@H](C)[C@@H](O)[C@]1(C)O (some centres not stated) | 7.93 | > 100 | > 100 | > 100 |
| CC[C@H]1OC(=O)[C@H](C)[C@@H](OC2C[C@@](C)(OC)C[C@H](C)O2)[C@H](C)[C@@H](OC2O[C@H](C)C[C@H](N(C)C)[C@H]2O)[C@@]2(C)C[C@@H](C)[C@H](O2)[C@H](C)[C@@H](O)[C@]1(C)O (some centres not stated) | 7.8 | – | – | – |
| CC[C@H]1OC(=O)[C@H](C)[C@@H](OC2C[C@@](C)(OC)C[C@H](C)O2)[C@H](C)[C@@H](OC2O[C@H](C)C[C@H](N(C)CCO)[C@H]2O)[C@@]2(C)C[C@H](C)[C@H](O2)[C@H](C)[C@@H](O)[C@]1(C)O (some centres not stated) | 8.11 | > 100 | > 100 | > 100 |
| CC[C@H]1OC(=O)[C@H](C)[C@@H](OC2C[C@@](C)(OC)C[C@H](C)O2)[C@H](C)[C@@H](OC2O[C@H](C)C[C@H](N(C)CCN)[C@H]2O)[C@@]2(C)C[C@H](C)[C@H](O2)[C@H](C)[C@@H](O)[C@]1(C)O (some centres not stated) | 6.43 | – | – | – |
| CC[C@H]1OC(=O)[C@H](C)[C@@H](OC2C[C@@](C)(OC)C[C@H](C)O2)[C@H](C)[C@@H](OC2O[C@H](C)C[C@H](N(C)CCF)[C@H]2O)[C@@]2(C)C[C@H](C)[C@H](O2)[C@H](C)[C@@H](O)[C@]1(C)O (some centres not stated) | 6.67 | – | – | – |
| CC[C@H]1OC(=O)[C@H](C)[C@@H](OC2C[C@@](C)(OC)C[C@H](C)O2)[C@H](C)[C@@H](OC2O[C@H](C)C[C@H](N(C)Cc3ccccc3)[C@H]2O)[C@@]2(C)C[C@H](C)[C@H](O2)[C@H](C)[C@@H](O)[C@]1(C)O (some centres not stated) | 4 | – | – | – |
| CC[C@H]1OC(=O)[C@H](C)[C@@H](OC2C[C@@](C)(OC)C[C@H](C)O2)[C@H](C)[C@@H](OC2O[C@H](C)C[C@H](N(C)C(C)C)[C@H]2O)[C@@]2(C)C[C@H](C)[C@H](O2)[C@H](C)[C@@H](O)[C@]1(C)O (some centres not stated) | 7.75 | – | – | – |
| CC[C@H]1OC(=O)[C@H](C)[C@@H](OC2C[C@@](C)(OC)C[C@H](C)O2)[C@H](C)[C@@H](OC2O[C@H](C)C[C@H](N(C)CC)[C@H]2O)[C@@]2(C)C[C@H](C)[C@H](O2)[C@H](C)[C@@H](O)[C@]1(C)O (some centres not stated) | 8.54 | > 100 | > 100 | > 100 |
| CC[C@H]1OC(=O)[C@H](C)[C@@H](OC2C[C@@](C)(OC)C[C@H](C)O2)[C@H](C)[C@@H](OC2O[C@H](C)C[C@H](N(C)C)[C@H]2O)[C@@]2(C)C[C@@H](C)[C@@H](O2)[C@H](C)[C@@H](O)[C@]1(C)O (some centres not stated) | 5.45 | – | – | – |
| CC[C@H]1OC(=O)[C@H](C)[C@@H](OC2C[C@@](C)(OC)C[C@H](C)O2)[C@H](C)[C@@H](OC2O[C@H](C)C[C@H](N(C)CC)[C@H]2O)[C@@]2(C)CC(C)=C(O2)[C@H](C)[C@@H](O)[C@H]1C (some centres not stated) | 7.22 | – | – | – |
| CC[C@H]1OC(=O)[C@H](C)[C@@H](OC2C[C@@](C)(OC)C[C@H](C)O2)[C@H](C)[C@@H](OC2O[C@H](C)C[C@H](NC)[C@H]2O)[C@@]2(C)C[C@H](C)[C@H](O2)[C@H](C)[C@@H](O)[C@]1(C)O (some centres not stated) | 7.64 | – | – | – |
